Experimental data published in ChEMBL document CHEMBL1127678, “Dianilinophthalimides: potent and selective, ATP-competitive inhibitors of the EGF-receptor protein tyrosine kinase” (J Med Chem, 1994).

Key:
Protein kinase C (PKC) = assay: Inhibitory activity was determined against protein kinase C (PKC) from porcine brain; parameters: species or system Sus scrofa
[1] = biological target: cAMP-dependent protein kinase alpha-catalytic subunit (Oryctolagus cuniculus, UniProt Q95J97); assay: Inhibitory activity was determined against protein kinase A (PKA) of rabbit
Method in brief: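 PKA from rabbit muscle, kemptide (0.1 mg/mL) as substrate; compounds in DMSO (1% final).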

[2] = biological target: Proto-oncogene tyrosine-protein kinase Src (Homo sapiens, UniProt P12931); assay: Inhibitory activity against c-src tyrosine kinase
[3] = biological target: Tyrosine-protein kinase ABL (Homo sapiens, UniProt P00519+P42684); assay: Inhibitory activity against v-abl tyrosine kinase; format: protein assay
[4] = biological target: Epidermal growth factor receptor (Homo sapiens, UniProt P00533); assay: Inhibitory activity against recombinant tyrosine kinase EGF-R (EGF-R ICD)
[5] = biological target: T1, Platelet-derived growth factor receptor (Mus musculus, UniProt P05622+P26618); assay: (§1) Inhibition of PDGF-dependent autophosphorylation of PDGF-R in mouse BALB/c3T3 cells; format: functional, cell-based
[6] = Inhibition of BALB/MK mouse epidermal keratinocyte proliferation; format: functional
Method in brief: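 Mouse BALB/MK keratinocytes (EGF-dependent; kept in calcium-free DMEM/HAM's F12 1:1 with 5% FCS and EGF 5 ng/mL), 10^4 cells/well, seeded and incubated overnight. Serial dilutions added in DMSO (1% final), then 5-day incubation. Cell number by methylene blue staining.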

[7] = biological target: T1, Platelet-derived growth factor receptor; assay: as §1; format: functional, cell-based; remark: listed apart in the source
Method in brief: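 Confluent BALB/c 3T3 cells (collagen-coated wells, 3–5 days, no medium change) in DMEM with 1 mg/mL BSA; serially diluted compound for 2 h, then PDGF 50 ng/mL for 10 min. Cells were methanol-fixed, and phosphotyrosine was detected by ELISA (anti-pTyr 4G10, ABC-AP, p-nitrophenyl phosphate, 405 nm).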

Sequence of Proto-oncogene tyrosine-protein kinase Src (P12931 2-536 limits assumed): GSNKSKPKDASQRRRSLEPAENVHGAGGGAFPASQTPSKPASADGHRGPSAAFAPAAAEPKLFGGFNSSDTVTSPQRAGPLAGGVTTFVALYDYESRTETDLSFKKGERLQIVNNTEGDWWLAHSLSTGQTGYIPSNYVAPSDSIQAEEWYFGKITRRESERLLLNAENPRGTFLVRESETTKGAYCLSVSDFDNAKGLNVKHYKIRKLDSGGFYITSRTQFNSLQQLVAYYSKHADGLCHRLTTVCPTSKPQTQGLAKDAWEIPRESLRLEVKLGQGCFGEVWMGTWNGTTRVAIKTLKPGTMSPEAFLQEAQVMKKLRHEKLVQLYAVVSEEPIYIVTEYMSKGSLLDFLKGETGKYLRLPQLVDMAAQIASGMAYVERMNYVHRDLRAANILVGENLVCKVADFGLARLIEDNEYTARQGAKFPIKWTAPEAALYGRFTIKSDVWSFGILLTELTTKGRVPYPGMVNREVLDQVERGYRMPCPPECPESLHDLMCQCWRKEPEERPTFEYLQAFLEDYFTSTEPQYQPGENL
Sequence of Epidermal growth factor receptor (P00533 whole entry): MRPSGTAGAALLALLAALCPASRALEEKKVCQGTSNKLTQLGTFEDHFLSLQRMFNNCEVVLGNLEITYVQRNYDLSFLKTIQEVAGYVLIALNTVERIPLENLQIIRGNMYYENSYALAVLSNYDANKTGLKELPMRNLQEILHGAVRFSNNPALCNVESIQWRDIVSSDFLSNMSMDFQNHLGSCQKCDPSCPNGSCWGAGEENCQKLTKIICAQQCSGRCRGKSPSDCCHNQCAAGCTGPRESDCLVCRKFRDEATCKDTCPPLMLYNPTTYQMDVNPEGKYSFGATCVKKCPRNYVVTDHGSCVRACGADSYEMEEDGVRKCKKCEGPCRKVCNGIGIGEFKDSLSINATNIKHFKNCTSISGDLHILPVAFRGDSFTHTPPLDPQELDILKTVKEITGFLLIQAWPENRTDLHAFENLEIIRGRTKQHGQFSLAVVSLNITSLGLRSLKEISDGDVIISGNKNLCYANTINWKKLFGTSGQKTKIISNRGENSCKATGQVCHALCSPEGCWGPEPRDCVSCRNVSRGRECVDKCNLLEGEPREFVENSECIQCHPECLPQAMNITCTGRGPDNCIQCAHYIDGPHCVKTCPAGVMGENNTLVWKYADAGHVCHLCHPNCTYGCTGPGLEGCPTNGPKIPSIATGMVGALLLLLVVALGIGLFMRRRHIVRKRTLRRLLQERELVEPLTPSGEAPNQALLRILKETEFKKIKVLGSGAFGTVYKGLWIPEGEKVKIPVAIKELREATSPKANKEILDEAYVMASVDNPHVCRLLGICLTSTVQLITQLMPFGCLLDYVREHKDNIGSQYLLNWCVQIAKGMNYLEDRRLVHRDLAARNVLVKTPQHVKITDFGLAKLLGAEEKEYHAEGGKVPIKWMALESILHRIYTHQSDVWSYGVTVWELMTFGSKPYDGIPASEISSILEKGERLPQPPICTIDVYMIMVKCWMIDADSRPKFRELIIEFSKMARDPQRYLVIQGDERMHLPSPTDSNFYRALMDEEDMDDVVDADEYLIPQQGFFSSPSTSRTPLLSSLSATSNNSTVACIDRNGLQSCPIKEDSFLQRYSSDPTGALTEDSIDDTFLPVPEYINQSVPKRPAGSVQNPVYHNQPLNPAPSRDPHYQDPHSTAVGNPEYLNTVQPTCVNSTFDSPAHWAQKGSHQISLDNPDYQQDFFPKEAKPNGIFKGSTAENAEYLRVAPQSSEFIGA

Row | IC50 (Protein kinase C (PKC)) [µM] | IC50 [1] [µM] | IC50 [2] [µM] | IC50 [3] [µM] | IC50 [4] [µM] | IC50 [5] [µM] | IC50 [7] [µM] | SMILES | IC50 [6] [µM]
1 | 270 | > 500 | > 50 | > 50 |  |  |  | O=C1NC(=O)c2cc3c(cc21)N(c1ccccc1)CCN3c1ccccc1 | 
2 | > 100 | > 500 | > 50 | > 50 | > 50 |  |  | O=C1NC(=O)c2cc(NC3CCCCC3)c(NC3CCCCC3)cc21 | 
3 | 75 | > 500 | 8 | 12 |  |  |  | O=C1NC(=O)c2cc(Nc3ccc(O)cc3)c(Nc3ccc(O)cc3)cc21 | 
4 | > 100 | > 500 |  |  |  |  |  | N#Cc1ccc(Nc2cc3c(cc2Nc2ccc(C#N)cc2)C(=O)NC3=O)cc1 | 
5 | > 500 | > 500 | > 100 | > 50 |  |  |  | CN(c1ccccc1)c1cc2c(cc1N(C)c1ccccc1)C(=O)NC2=O | 
6 | > 100 | > 500 |  |  |  | > 100 |  | CC(=O)N(c1ccccc1)c1cc2c(cc1Nc1ccccc1)C(=O)NC2=O | 
7 | 460 | > 500 |  | > 50 |  | > 100 |  | COc1ccc(Nc2cc3c(cc2Nc2ccc(OC)cc2)C(=O)NC3=O)cc1 | 
8 | > 500 | > 500 | 1 | > 50 |  |  |  | CN(c1ccccc1)c1cc2c(cc1Nc1ccccc1)C(=O)NC2=O | 
9 | > 100 | > 500 | > 100 | > 100 |  | > 100 |  | Cc1ccc(Nc2cc3c(cc2Nc2ccc(C)cc2)C(=O)NC3=O)cc1 | 
10 | > 500 | > 500 |  |  |  | > 100 |  | O=C1NC(=O)c2cc(Nc3ccc(-c4ccccc4)cc3)c(Nc3ccc(-c4ccccc4)cc3)cc21 | 
11 | > 100 | > 500 |  |  |  | > 100 |  | O=C1c2cc(Nc3ccccc3)c(Nc3ccccc3)cc2C(=O)N1c1ccccc1 | > 50
12 | > 100 | > 500 |  |  |  | > 100 |  | CN1C(=O)c2cc(Nc3ccccc3)c(Nc3ccccc3)cc2C1=O | 
13 | > 500 | > 500 |  |  |  |  |  | COC(=O)c1cc(Nc2ccc(F)cc2)c(Nc2ccc(F)cc2)cc1C(=O)OC | 
14 | > 100 | > 500 | 64 | > 100 |  | > 100 |  | COc1ccc(Nc2cc3c(cc2Nc2ccccc2)C(=O)NC3=O)cc1 | 
15 | > 500 | > 500 |  |  |  |  |  | O=C1NC(=O)c2cc(Nc3ccc(I)cc3)c(Nc3ccc(I)cc3)cc21 | 
16 | > 500 | > 500 |  |  |  |  |  | COC(=O)c1cc(Nc2ccccc2)c(Nc2ccccc2)cc1C(=O)OC | 
17 | > 500 | > 500 | > 100 | > 50 |  |  |  | CCN(CC)c1ccc(Nc2cc3c(cc2Nc2ccc(N(CC)CC)cc2)C(=O)NC3=O)cc1 | 
18 | > 50 | > 500 |  |  |  |  |  | O=C1NC(=O)c2cc(Sc3ccccc3)c(Sc3ccccc3)cc21 | 
19 | 32 | > 500 | 50 | > 50 |  | 100 |  | O=C1NC(=O)c2cc(Nc3ccc(F)cc3)c(Nc3ccc(F)cc3)cc21 [CGP-53353] | 
20 | 80 | > 500 | 16 | > 50 |  |  | 100 | O=C1NC(=O)c2cc(Nc3ccccc3)c(Nc3ccccc3)cc21 [DAPH] | 
21 | 0.19 |  |  | 20 |  |  |  | O=C1NC(=O)C(c2c[nH]c3ccccc23)=C1c1c[nH]c2ccccc12 [RO-316233] | 

Row | SMILES | IC50 (Protein kinase C (PKC)) [µM] | IC50 [1] [µM] | IC50 [2] [µM] | IC50 [3] [µM] | IC50 [4] [µM] | IC50 [5] [µM] | IC50 [7] [µM] | IC50 [6] [µM]
22 | O=C1NC(=O)c2c1c1c3ccccc3[nH]c1c1[nH]c3ccccc3c21 [STAUROSPORINE AGLYCON] |  | > 10 |  |  |  |  |  | 
